ChEMBL document CHEMBL5038638, “Structure-Activity Relationship Study of Subtype-Selective Positive Modulators of KCa2 Channels” (J Med Chem, 2022)
Active and inactive are the calls of the source. No cut-off for these calls is given here.

Experiments:
Assay type in all cases: cell-based
[1] = target: Small conductance calcium-activated potassium channel protein 2 (Rattus norvegicus, UniProt P70604); experiment: Potentiation of rat KCa2.2a expressed in HEK293 cells at -90 mV holding potential measured at 1 to 2 days by patch clamp electrophysiology
How it was run: (§1)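 Inside-out patches from HEK293 cells transfected (calcium-phosphate) with channel cDNA plus CaM and GFP (7:4:2). Bath (mM): 140 KCl, 10 Hepes pH 7.2, 1 EGTA, 0.1 dibromo-BAPTA, 1 HEDTA, with Ca2+ added to set free Ca2+, verified against a fluorescence standard curve. Currents taken at –90 mV and normalized to the maximal-compound response. EC50 and Hill coefficient came from a concentration–response fit. Efficacy was the maximal-compound current relative to the current at 10 µM Ca2+.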

[2] = target: Calcium-activated potassium channel subunit alpha-1 (Homo sapiens) (UniProt Q12791); experiment: Potentiation of human KCa1.1 expressed in HEK293 cells at 100 uM with -90 mV holding potential measured at 1 to 2 days by patch clamp electrophysiology; conditions: time 1-2 day
[3] = target: Small conductance calcium-activated potassium channel protein 2 (Rattus norvegicus) (UniProt P70604); experiment: Potentiation of rat KCa2.2a expressed in HEK293 cells at 0.01 to 100 uM with -90 mV holding potential measured at 1 to 2 days by patch clamp electrophysiology relative to calcium; conditions: filed as positive allosteric modulator, dose 0.01-100 µM, time 1-2 day; how it was run: as §1
[4] = target: Small conductance calcium-activated potassium channel protein 1 (Homo sapiens) (UniProt Q92952); experiment: Potentiation of human KCa2.1 expressed in HEK293 cells at 0.01 to 100 uM with -90 mV holding potential measured at 1 to 2 days by patch clamp electrophysiology relative to calcium; conditions: dose 0.01-100 µM, time 1-2 day; how it was run: as §1
[5] = target: Intermediate conductance calcium-activated potassium channel protein 4 (Homo sapiens) (UniProt O15554); experiment: Potentiation of human KCa3.1 expressed in HEK293 cells at 0.01 to 100 uM with -90 mV holding potential measured at 1 to 2 days by patch clamp electrophysiology relative to calcium; conditions: dose 0.01-100 µM, time 1-2 day; how it was run: as §1
[6] = system: N1E-115; experiment: Inhibition of mouse Nav1.2 expressed in mouse N1E-115 cells at 100 uM with -90 mV holding potential measured by patch clamp electrophysiology
[7] = target: T1, Small conductance calcium-activated potassium channel protein 3 (Homo sapiens, UniProt Q9UGI6); experiment: Potentiation of human KCa2.3 expressed in HEK293 cells at -90 mV holding potential measured at 1 to 2 days by patch clamp electrophysiology; how it was run: as §1
[8] = target: T1, Small conductance calcium-activated potassium channel protein 3; experiment: Potentiation of human KCa2.3 expressed in HEK293 cells at -90 mV holding potential measured at 1 to 2 days by patch clamp electrophysiology relative to calcium; how it was run: as §1

Small conductance calcium-activated potassium channel protein 2, sequence (P70604 whole entry): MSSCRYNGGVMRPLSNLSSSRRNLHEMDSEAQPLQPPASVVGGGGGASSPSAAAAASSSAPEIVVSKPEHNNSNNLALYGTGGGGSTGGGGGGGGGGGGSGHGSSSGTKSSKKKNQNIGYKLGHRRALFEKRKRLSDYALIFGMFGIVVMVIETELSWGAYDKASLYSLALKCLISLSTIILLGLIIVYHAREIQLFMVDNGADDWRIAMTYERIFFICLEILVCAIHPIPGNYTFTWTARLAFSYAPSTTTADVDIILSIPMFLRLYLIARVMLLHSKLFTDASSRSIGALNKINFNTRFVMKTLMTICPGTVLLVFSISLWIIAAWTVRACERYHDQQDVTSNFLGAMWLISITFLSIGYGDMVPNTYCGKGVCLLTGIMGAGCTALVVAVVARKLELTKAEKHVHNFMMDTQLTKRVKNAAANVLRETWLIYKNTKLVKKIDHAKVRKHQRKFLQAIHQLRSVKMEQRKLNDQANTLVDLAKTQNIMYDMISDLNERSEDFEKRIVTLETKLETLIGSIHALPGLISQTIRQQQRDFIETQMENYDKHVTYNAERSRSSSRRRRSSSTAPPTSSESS
Small conductance calcium-activated potassium channel protein 2 (Rattus norvegicus), sequence (P70604 whole entry): as above
Calcium-activated potassium channel subunit alpha-1 (Homo sapiens), sequence (Q12791 whole entry): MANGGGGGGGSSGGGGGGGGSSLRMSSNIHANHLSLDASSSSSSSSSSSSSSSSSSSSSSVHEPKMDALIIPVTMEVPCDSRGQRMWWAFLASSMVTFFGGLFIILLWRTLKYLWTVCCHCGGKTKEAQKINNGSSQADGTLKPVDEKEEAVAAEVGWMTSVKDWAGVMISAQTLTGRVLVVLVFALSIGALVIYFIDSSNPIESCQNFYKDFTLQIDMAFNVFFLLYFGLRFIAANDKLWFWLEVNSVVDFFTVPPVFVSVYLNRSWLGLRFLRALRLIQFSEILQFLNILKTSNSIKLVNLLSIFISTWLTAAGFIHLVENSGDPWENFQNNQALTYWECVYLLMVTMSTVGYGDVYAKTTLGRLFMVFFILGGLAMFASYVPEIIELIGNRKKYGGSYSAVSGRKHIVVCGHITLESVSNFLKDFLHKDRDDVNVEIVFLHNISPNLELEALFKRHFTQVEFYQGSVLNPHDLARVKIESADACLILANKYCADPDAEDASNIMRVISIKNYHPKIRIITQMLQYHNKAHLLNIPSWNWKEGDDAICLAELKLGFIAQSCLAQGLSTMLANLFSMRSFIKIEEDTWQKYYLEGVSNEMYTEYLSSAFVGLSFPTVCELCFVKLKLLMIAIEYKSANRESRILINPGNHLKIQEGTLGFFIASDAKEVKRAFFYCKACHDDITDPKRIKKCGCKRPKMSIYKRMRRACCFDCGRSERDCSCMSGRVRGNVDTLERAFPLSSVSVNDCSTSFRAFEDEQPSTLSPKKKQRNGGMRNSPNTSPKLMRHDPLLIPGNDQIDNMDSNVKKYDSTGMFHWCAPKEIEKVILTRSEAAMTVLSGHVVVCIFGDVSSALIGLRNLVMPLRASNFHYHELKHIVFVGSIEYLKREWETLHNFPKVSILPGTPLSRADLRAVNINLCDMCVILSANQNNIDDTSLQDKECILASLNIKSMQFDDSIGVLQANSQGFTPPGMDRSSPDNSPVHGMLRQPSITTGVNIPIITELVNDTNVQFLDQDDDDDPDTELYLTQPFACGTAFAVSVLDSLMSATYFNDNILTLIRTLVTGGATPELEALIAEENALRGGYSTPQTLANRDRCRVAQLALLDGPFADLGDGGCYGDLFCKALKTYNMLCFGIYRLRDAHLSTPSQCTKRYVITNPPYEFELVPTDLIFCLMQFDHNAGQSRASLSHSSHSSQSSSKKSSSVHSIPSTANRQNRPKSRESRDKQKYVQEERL
Small conductance calcium-activated potassium channel protein 1 (Homo sapiens), sequence (Q92952 whole entry): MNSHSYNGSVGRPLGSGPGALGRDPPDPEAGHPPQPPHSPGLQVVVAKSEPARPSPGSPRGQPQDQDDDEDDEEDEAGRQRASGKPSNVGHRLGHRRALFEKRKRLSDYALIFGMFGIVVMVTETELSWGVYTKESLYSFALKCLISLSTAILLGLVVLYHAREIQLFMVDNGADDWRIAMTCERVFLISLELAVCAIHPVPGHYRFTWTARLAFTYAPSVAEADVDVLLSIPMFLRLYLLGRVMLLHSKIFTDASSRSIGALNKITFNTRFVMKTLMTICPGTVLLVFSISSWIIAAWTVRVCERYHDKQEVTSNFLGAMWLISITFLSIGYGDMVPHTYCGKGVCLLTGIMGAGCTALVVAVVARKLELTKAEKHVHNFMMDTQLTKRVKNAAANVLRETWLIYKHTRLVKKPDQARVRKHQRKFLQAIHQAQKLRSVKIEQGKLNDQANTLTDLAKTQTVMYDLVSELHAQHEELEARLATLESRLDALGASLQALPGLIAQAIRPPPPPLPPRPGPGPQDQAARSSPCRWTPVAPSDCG
T1 sequence (Q9UGI6 whole entry): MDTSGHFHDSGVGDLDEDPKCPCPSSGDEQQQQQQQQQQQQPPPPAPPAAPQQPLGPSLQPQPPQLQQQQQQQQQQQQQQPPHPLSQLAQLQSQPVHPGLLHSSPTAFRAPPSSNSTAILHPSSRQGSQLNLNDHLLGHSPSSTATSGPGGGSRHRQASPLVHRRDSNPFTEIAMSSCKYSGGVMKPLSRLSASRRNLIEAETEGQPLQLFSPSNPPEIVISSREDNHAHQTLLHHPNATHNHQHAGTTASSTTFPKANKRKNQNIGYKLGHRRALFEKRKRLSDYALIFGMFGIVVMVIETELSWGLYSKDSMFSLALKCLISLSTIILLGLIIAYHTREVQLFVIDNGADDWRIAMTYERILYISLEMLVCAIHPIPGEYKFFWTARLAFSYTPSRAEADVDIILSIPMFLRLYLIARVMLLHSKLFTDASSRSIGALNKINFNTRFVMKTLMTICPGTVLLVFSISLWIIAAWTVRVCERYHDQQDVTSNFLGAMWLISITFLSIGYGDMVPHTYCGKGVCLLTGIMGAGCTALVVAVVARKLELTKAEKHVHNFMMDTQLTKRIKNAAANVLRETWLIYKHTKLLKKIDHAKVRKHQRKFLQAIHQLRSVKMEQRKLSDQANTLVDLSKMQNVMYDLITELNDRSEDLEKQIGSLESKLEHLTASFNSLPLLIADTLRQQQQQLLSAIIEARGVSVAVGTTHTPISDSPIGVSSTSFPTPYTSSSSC
Intermediate conductance calcium-activated potassium channel protein 4 (Homo sapiens), sequence (O15554 whole entry): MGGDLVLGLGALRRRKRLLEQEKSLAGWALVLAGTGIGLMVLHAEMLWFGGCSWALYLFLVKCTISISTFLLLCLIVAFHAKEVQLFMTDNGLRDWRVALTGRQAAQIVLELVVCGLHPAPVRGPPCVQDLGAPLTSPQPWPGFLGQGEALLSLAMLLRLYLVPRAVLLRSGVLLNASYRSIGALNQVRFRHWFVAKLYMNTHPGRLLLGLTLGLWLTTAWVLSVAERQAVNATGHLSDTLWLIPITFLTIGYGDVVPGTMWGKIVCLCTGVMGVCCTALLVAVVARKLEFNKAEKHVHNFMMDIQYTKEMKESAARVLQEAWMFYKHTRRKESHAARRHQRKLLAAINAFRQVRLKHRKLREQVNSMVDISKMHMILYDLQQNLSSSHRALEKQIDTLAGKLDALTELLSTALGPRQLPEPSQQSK

EC50 [1] | SMILES | further results
2.97 µM | Cc1cc(Nc2cc(F)ccc2Cl)nc(-n2nc(C)cc2C)n1 | 
> 100 µM | Cc1cc(C)n(-c2cc(Nc3cc(F)ccc3F)nc(N)n2)n1 | 
3.59 µM | Cc1cc(Nc2ccc(F)c(Cl)c2)nc(-c2coc(C)n2)n1 | 
> 100 µM | Cc1cc(N[C@H]2CC[C@@H](F)CC2)nc(-n2nc(C)cc2C)n1 | 
> 100 µM | Cc1cc(N[C@H]2CC[C@@H](CO)CC2)nc(-n2nc(C)cc2C)n1 | 
13.8 µM | Cc1cc(Nc2cc(Cl)ccc2F)nc(-c2coc(C)n2)n1 | 
> 100 µM | COc1cc2nc(Nc3cc(C)nc(-n4nc(C)cc4C)n3)[nH]c2cc1OC | 
> 30 µM | Cc1cc(Nc2cc(C(=O)O)ccc2F)nc(-n2nc(C)cc2C)n1 | 
> 100 µM | Cc1cc(N[C@H]2CC[C@@H]([N+](=O)[O-])CC2)nc(-n2nc(C)cc2C)n1 | 
> 100 µM | Cc1cc(Nc2cc(Cl)cc(C(F)(F)F)c2)nc(-n2nc(C)cc2C)n1 | 
> 100 µM | Cc1cc(C)n(-c2cc(Nc3cc(F)ccc3Cl)nc(N)n2)n1 | 
> 100 µM | Cc1cc(C)n(-c2cc(Nc3ccc(F)c(Cl)c3)nc(N)n2)n1 | 
> 100 µM | Cc1cc(C)n(-c2cc(Nc3cc(Cl)ccc3F)nc(N)n2)n1 | 
> 100 µM | Cc1cc(NCCc2ccc([N+](=O)[O-])cc2)nc(-n2nc(C)cc2C)n1 | 
38.8 µM | Cc1cn(-c2nc(C)cc(Nc3ccc(F)c(Cl)c3)n2)cn1 | 
0.64 µM | Cc1cc(Nc2cc(Cl)ccc2F)nc(-n2nc(C)cc2C)n1 | Activity [2]: inactive; Emax [3]: 90%; Emax [4]: 0%; Emax [5]: 2.02%; inhibition [6]: 50%; EC50 [7]: 600 nM
4.51 µM | Cc1cn(-c2nc(C)cc(Nc3cc(Cl)ccc3F)n2)cn1 | 
3.45 µM | Cc1cc(Nc2ccc(C(F)(F)F)cc2)nc(-n2nc(C)cc2C)n1 | 
> 100 µM | Cc1cc(N[C@@H](Cc2ccc(O)cc2)C(=O)O)nc(-n2nc(C)cc2C)n1 | 

EC50 [1] | SMILES | further results
> 100 µM | Cc1cc(C)n(-c2cc(Nc3ccc(Cl)cc3F)nc(N)n2)n1 | 
> 100 µM | Cc1cc(N[C@H]2CC[C@@H](O)CC2)nc(-n2nc(C)cc2C)n1 | 
> 100 µM | Cc1cc(C)n(-c2cc(Nc3cccc(Cl)c3)nc(N)n2)n1 | 
5.03 µM | Cc1cc(Nc2cccc(F)c2F)nc(-n2nc(C)cc2C)n1 | 
3.27 µM | Cc1cc(Nc2ccc(C(F)(F)F)c(Cl)c2)nc(-n2nc(C)cc2C)n1 | 
> 100 µM | Cc1cc(N[C@H]2CC[C@@H](N)CC2)nc(-n2nc(C)cc2C)n1 | 
> 100 µM | Cc1cc(N[C@@H](Cc2ccc(C#N)cc2)C(=O)O)nc(-n2nc(C)cc2C)n1 | 
6.59 µM | Cc1cc(C)n(-c2nc(N)cc(Nc3ccc(F)c(Cl)c3)n2)n1 | 
0.99 µM | Cc1cc(Nc2ccc(F)c(Cl)c2)nc(-n2nc(C)cc2C)n1 | Activity [2]: inactive; Emax [3]: 90%; Emax [4]: 0%; EC50 [8]: 190 nM; Emax [5]: 28.3%; inhibition [6]: 50%
49.7 µM | CO[C@H]1CC[C@@H](Nc2cc(C)nc(-n3nc(C)cc3C)n2)CC1 | Emax [3]: 94.6%
> 100 µM | Cc1cc(N[C@@H](Cc2ccc(F)c(F)c2)C(=O)O)nc(-n2nc(C)cc2C)n1 | 
> 100 µM | Cc1cc(Nc2ccc([N+](=O)[O-])cc2)nc(-n2nc(C)cc2C)n1 | 
7.48 µM | Cc1cc(NC2CCCCC2)nc(-n2nc(C)cc2C)n1 | Emax [3]: 85.6%
4.32 µM | Cc1cc(C)n(-c2cc(C)c(Nc3ccc(F)c(Cl)c3)nn2)n1 | 
1.99 µM | Cc1cc(Nc2ccc(Cl)cc2F)nc(-n2nc(C)cc2C)n1 | 
> 100 µM | Cc1cc(C)n(-c2cc(Nc3ccc(C(F)(F)F)c(Cl)c3)nc(N)n2)n1 | 
> 100 µM | Cc1cc(Nc2ccc(S)cc2)nc(-n2nc(C)cc2C)n1 | 
1.89 µM | Cc1cc(Nc2cc(F)ccc2F)nc(-n2nc(C)cc2C)n1 | 
